Columns and labels:
[1] = Cytotoxicity against human T29 cells assessed as cell viability after 3 days by sulforhodamine B assay; assay type: cell-based; details: T29, 72 h
In short: (§1)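 Monolayer cultures were grown in RPMI-1640 or DMEM with 10% heat-inactivated fetal calf serum and penicillin/streptomycin, at 37°C and 5% CO2. Cells were exposed for 3 days to compound from 10−4.5 M (31.6 μM) down to 10−8 M (10 nM), with 1% DMSO as the control. Viability was read by sulforhodamine B. IC50 was the dose halving surviving cells versus control, run in quadruplicate and repeated at least three times.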

NCI-H460 = assay: Cytotoxicity against human H460 cells assessed as cell viability after 3 days by sulforhodamine B assay; assay type: functional, cell-based; details: NCI-H460, 72 h; in short: as §1
[2] = Cytotoxicity against mutant K-ras-transformed human T29Kt1 cells assessed as cell viability after 3 days by sulforhodamine B assay; assay type: functional, cell-based; details: T29Kt1, 72 h; in short: as §1
[3] = Stability of compound at pH 4; assay type: physicochemical; details: buffer
[4] = Stability of compound at pH 7.4; assay type: physicochemical; details: buffer
[5] = Stability of compound at pH 2; assay type: physicochemical; details: buffer
[6] = Stability of compound at pH 6; assay type: physicochemical; details: buffer
[7] = Stability of compound at pH 9; assay type: physicochemical; details: buffer

SMILES | Stability [3] | Stability [4] | Stability [5] | Stability [6] | Stability [7] | IC50 [1] [µM] | IC50 (NCI-H460) [nM] | IC50 [2] [nM]
OCc1cn(Cc2ccc(Br)c(Br)c2)c2ccccc12 | Stable | Stable | Unstable | Stable | Stable | > 31.6 | 50 | 100
OCc1cn(Cc2cccc(Br)c2)c2ccccc12 | Stable | Stable | Unstable | Stable | Stable | > 31.6 | 28 | 32
Cc1cccc(Cn2cc(CO)c3ccccc32)c1 | Stable | Stable | Unstable | Stable | Stable | > 31.6 | 31 | 1000
OCc1cn(Cc2cccc(I)c2)c2ccccc12 | Stable | Stable | Unstable | Stable | Stable | > 31.6 | 100 | 20
Cn1cc(CO)c2cc(F)ccc21 | Stable | Stable | Unstable | Stable | Stable | > 31.6 | 16900 | 13800
O=[N+]([O-])c1ccc(Cn2cc(CO)c3ccccc32)cc1 | Stable | Stable | Unstable | Stable | Stable | > 31.6 | 79 | 150
O=[N+]([O-])c1cccc(Cn2cc(CO)c3ccccc32)c1 | Stable | Stable | Unstable | Stable | Stable | > 31.6 | 39 | 390

Second part, led by results:

Stability [3] | Stability [4] | Stability [5] | Stability [6] | Stability [7] | SMILES | IC50 [1] [µM] | IC50 (NCI-H460) [nM] | IC50 [2] [nM]
Stable | Stable | Unstable | Stable | Stable | OCc1cn(Cc2ccc(Cl)c(Cl)c2)c2ccccc12 | > 31.6 | 31 | 310
Stable | Stable | Unstable | Stable | Stable | OCc1cn(Cc2ccc(Cl)cc2)c2ccc(F)cc12 | 8.12 | 30 | 80
Stable | Stable | Unstable | Stable | Stable | OCc1cn(Cc2ccc(Cl)cc2)c2ccc(Cl)cc12 | > 31.6 | 5750 | 13000
Stable | Stable | Unstable | Stable | Stable | Cc1ccc(Cn2cc(CO)c3ccccc32)cc1 | > 31.6 | 31 | 150
Stable | Stable | Unstable | Stable | Stable | OCc1cn(Cc2ccc(Cl)cc2)c2cc(F)ccc12 | > 31.6 | 450 | 1000
Stable | Stable | Unstable | Stable | Stable | Cc1ccc(Cn2cc(CO)c3cc(F)ccc32)cc1 | 11.7 | 10 | 30
Stable | Stable | Unstable | Stable | Stable | OCc1cn(Cc2ccc(Cl)cc2Cl)c2ccccc12 | > 31.6 | 79 | 1580
